Results reported in ChEMBL document CHEMBL1781980, “Structure-activity relationship studies to probe the phosphoprotein binding site on the carboxy terminal domains of the breast cancer susceptibility gene 1” (J Med Chem, 2011).
The source made the active and inactive calls. No cut-off for these calls is given here. Non-standard residues stand in square brackets, D forms with d. Residues, ends and D or L forms follow the SMILES beside them. pS = N[C@@H](COP(=O)(O)O)C(=O)O

Tests used:
[1] = molecular target: T1, Breast cancer type 1 susceptibility protein (Homo sapiens, UniProt P38398); assay: Binding affinity to BRCA1 by isothermal titration calorimetric assay
How it was run: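 Direct ITC titration at 25°C. Protein dialyzed three times (2 h each) into 50mM KH2PO4 pH = 7.2; final dialysate used for reference cell and to dissolve peptides. Peptides (100 – 400 μM) in syringe, protein (10 – 20 μM) in cell; 3 μL first injection then 29 × 10 μL every 3 minutes, stirred at 307 rpm. Peptide-into-buffer dilution curves collected; Kd and ΔG, ΔH, ΔS derived.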

[2] = molecular target: T1, Breast cancer type 1 susceptibility protein; assay: Inhibition of BRCA1 by fluorescence polarization assay
How it was run: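 Competitive fluorescence polarization assay. Peptides titrated into a mixture of BRCT protein (1000 nM) and fluorescently labeled tetrapeptide (100 nM). Polarization and fluorescence read on a plate reader. IC50 values obtained by non-linear least square fitting.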
Target sequence in this assay (P38398 whole entry): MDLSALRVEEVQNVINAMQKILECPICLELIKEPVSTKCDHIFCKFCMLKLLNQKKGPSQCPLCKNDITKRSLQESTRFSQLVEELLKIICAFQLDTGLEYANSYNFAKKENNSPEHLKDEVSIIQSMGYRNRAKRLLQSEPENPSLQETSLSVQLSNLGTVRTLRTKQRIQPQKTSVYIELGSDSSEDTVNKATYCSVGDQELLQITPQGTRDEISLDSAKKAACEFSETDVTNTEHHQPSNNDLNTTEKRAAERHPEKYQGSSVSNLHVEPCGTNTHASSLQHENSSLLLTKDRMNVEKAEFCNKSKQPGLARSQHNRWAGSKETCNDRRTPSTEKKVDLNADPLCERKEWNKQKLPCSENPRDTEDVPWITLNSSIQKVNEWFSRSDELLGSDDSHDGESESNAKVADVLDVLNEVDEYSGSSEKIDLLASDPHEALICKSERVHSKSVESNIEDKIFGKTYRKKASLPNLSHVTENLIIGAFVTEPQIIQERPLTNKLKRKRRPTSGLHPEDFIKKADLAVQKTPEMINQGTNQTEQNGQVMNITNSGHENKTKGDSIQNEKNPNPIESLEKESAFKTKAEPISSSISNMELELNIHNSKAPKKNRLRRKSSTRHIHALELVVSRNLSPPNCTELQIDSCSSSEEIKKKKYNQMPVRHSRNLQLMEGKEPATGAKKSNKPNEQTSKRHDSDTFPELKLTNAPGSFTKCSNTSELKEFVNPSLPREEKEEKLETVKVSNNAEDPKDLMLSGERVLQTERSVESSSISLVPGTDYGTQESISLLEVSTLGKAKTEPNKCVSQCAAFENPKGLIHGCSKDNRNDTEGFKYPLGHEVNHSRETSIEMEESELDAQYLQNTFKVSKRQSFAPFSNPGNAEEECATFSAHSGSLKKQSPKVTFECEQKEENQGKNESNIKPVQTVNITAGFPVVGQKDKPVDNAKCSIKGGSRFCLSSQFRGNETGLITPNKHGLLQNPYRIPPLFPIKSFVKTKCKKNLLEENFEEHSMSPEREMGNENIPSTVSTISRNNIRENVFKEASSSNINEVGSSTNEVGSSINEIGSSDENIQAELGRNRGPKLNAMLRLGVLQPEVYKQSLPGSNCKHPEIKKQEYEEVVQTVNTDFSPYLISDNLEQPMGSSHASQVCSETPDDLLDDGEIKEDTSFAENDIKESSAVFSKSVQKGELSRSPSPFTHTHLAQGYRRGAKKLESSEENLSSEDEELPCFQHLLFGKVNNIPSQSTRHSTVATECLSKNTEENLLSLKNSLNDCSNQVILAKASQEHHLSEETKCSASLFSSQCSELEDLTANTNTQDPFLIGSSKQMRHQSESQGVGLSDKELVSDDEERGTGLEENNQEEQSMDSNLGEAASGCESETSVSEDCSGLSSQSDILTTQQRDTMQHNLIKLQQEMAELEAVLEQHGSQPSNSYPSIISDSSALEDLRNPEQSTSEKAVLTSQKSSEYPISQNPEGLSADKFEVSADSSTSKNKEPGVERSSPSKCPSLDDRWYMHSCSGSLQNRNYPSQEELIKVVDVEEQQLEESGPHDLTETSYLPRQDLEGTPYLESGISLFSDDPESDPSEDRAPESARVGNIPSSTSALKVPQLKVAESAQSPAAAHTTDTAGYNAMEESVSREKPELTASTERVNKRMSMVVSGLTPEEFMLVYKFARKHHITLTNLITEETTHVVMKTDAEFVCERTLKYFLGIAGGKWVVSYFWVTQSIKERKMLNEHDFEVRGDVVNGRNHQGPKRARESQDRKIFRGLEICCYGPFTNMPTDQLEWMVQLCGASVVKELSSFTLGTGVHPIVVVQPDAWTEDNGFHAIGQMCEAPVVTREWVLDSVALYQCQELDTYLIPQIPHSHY

Structure (SMILES) | Kd [1] | Activity [1] | also measured
CC(=O)N[C@@H](CO)C(=O)N[C@@H](CCCNC(=N)N)C(=O)N[C@@H](CO)C(=O)N[C@H](C(=O)N[C@@H](COP(=O)(O)O)C(=O)N1CCC[C@H]1C(=O)N[C@H](C(=O)N[C@@H](Cc1ccccc1)C(=O)N[C@@H](CC(N)=O)C(=O)N[C@@H](CCCCN)C(N)=O)[C@@H](C)O)[C@@H](C)O | 440 nM |  | 
CC(=O)N[C@@H](CCC(=O)O)C(=O)N1CCC[C@H]1C(=O)N[C@H](C(=O)N[C@@H](Cc1ccccc1)C(N)=O)[C@@H](C)O (Ac-EPTF-NH2) |  |  | IC50 [2]: > 250000 nM
CC[C@H](C)[C@H](N)C(=O)N[C@@H](CO)C(=O)N[C@@H](CCCNC(=N)N)C(=O)N[C@@H](CO)C(=O)N[C@H](C(=O)N[C@@H](COP(=O)(O)O)C(=O)N1CCC[C@H]1C(=O)N[C@H](C(=O)N[C@@H](Cc1ccccc1)C(=O)N[C@@H](CC(N)=O)C(=O)N[C@@H](CCCCN)C(=O)N[C@@H](CCC(N)=O)C(=O)N[C@H](C(=O)O)[C@@H](C)O)[C@@H](C)O)[C@@H](C)O | 410 nM |  | 

Continued, in another order:

Kd [1] | Activity [1] | Structure (SMILES) | also measured
 | Active | CC(=O)N[C@@H](COP(=O)(O)O)C(=O)N1CCC[C@H]1C(=O)N[C@H](C(=O)N[C@@H](Cc1ccccc1)C(N)=O)[C@@H](C)O (Ac-[pS]PTF-NH2) | 
 | Active | CC(=O)N[C@@H](COP(=O)(O)O)C(=O)N1CCC[C@H]1C(=O)N[C@H](C(=O)N[C@@H](Cc1ccccc1)C(N)=O)C(C)C (Ac-[pS]PVF-NH2) | 
 | Active | CC(=O)N[C@@H](COP(=O)(O)O)C(=O)N1CCC[C@H]1C(=O)N[C@H](C(=O)N[C@@H](Cc1ccccc1)C(=O)O)C(C)C (Ac-[pS]PVF-OH) | 
